From ChEMBL document CHEMBL1759881, “Synthesis and anti-inflammatory activity of ent-kaurene derivatives” (Eur J Med Chem, 2011)
Active and inactive are the calls of the source. The calls are words filed in the database; no cut-off is given here.

Tests used:
RAW264.7 [1] = test: Antiinflammatory activity in mouse RAW264.7 cells assessed as inhibition of LPS-induced TNFalpha production at 5 uM pretreated for 15 mins before LPS challenge measured after 24 hrs by ELISA; format: functional, cell-based
Procedure, shortened: (§1)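 RAW 264.7 macrophages pre-incubated 15 min with compound or left untreated, then LPS 250 ng/ml for 24 h. IL-6, IL-1, TNF and IFN measured in supernatant by ELISA. Means ± S.D. of three independent experiments run in triplicate.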

RAW264.7 [2] = test: Antiinflammatory activity in mouse RAW264.7 cells assessed as inhibition of LPS-induced IL-1alpha production at 5 uM pretreated for 15 mins before LPS challenge measured after 24 hrs by ELISA; format: functional, cell-based; procedure, shortened: as §1
RAW264.7 [3] = test: Inhibition of NF-kappaB activation in LPS-stimulated mouse RAW264.7 cells assessed as IkappaBalpha degradation pretreated at 5 uM for 15 mins before LPS challenge measured after 24 hrs by Western blotting; format: cell-based
[4] = Cytotoxicity against LPS-stimulated mouse RAW264.7 cells assessed as cell viability at 1 to 25 uM pretreated for 15 mins before LPS challenge measured after 24 hrs by MTT assay; format: cell-based; settings: LPS-stimulated RAW264.7 cells, read-out: Activity
Procedure, shortened: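 RAW 264.7 cells plated at 10⁵ cells/well, treated with compound at 1–25 in the presence of LPS 250 ng/ml for 24 h. MTT then added for 4 h at 37 °C, formazan extracted in DMSO, absorbance read at 540 nm. Viability expressed relative to untreated controls. Triplicate wells, at least three independent experiments.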

RAW264.7 [5] = test: Antiinflammatory activity in mouse RAW264.7 cells assessed as inhibition of LPS-induced IL-6 production at 5 uM pretreated for 15 mins before LPS challenge measured after 24 hrs by ELISA; format: functional, cell-based; procedure, shortened: as §1
RAW264.7 [6] = test: Cytotoxicity against LPS-stimulated mouse RAW264.7 cells assessed as cell viability at 1 to 50 uM pretreated for 15 mins before LPS challenge measured after 24 hrs by MTT assay; format: cell-based; settings: raw264.7, 24 h
Procedure, shortened: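 RAW 264.7 cells pre-treated 15 min with compound (1, 5, 10, 25, 50), then LPS 250 ng/ml for 24 h. Viability by MTT: 4 h at 37 °C, formazan dissolved in DMSO, absorbance 540 nm, relative to untreated control. Triplicate; means ± S.D. of three experiments.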

RAW264.7 [7] = test: Antiinflammatory activity in mouse RAW264.7 cells assessed as inhibition of LPS-induced NOS2 protein expression pretreated at 5 uM for 15 mins before LPS challenge measured after 24 hrs by Western blotting; format: functional, cell-based
Procedure, shortened: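 Macrophages pre-incubated 15 min with compound, then LPS 250 ng/ml for 24 h. NOS-2 protein detected by Western blot with β-actin as loading control. A representative of three experiments is shown.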

RAW264.7 [8] = test: Antiinflammatory activity in mouse RAW264.7 cells assessed as inhibition of LPS-induced IFN-gamma production at 5 uM pretreated for 15 mins before LPS challenge measured after 24 hrs by ELISA; format: functional, cell-based; procedure, shortened: as §1
RAW264.7 [9] = test: Antiinflammatory activity in mouse RAW264.7 cells assessed as inhibition of LPS-induced nitric oxide release pretreated for 15 mins before LPS challenge measured after 24 hrs by Griess method; format: functional, cell-based
Procedure, shortened: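 RAW 264.7 cells pre-incubated 15 min with compound (1–25 range in the table; 1, 5, 10, 25, 50 for dose-response) or DMSO vehicle, then LPS 250 ng/ml for 24 h. Nitrite in supernatant measured by Griess reagent, absorbance at 548 nm against NaNO2 standard. IC50 is the concentration giving 50% inhibition of NO release. Means ± SD of three independent experiments in triplicate.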

RAW264.7 [10] = test: Antiinflammatory activity in mouse RAW264.7 cells assessed as inhibition of LPS-induced NOS2 mRNA expression pretreated at 5 uM for 15 mins before LPS challenge measured after 4 hrs by RT-PCR analysis; format: functional, cell-based
Procedure, shortened: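 Macrophages pre-incubated 15 min with compound, then LPS 250 ng/ml for 4 h. NOS-2 mRNA measured by real-time quantitative PCR, samples in duplicate, normalized to housekeeping gene 36B4 (acidic ribosomal phosphoprotein P0). Fold induction taken from average replicate values. Means ± S.D. of three independent experiments in triplicate; Student's unpaired t test vs LPS.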

| Compound | IC50 (RAW264.7 [9]) [µM] | Activity (RAW264.7 [1]) | Activity (RAW264.7 [2]) | Activity (RAW264.7 [3]) | viability at 24 h, up to 25 µM [4] [%] | Activity (RAW264.7 [5]) | Activity (RAW264.7 [6]) | Activity (RAW264.7 [7]) | Activity (RAW264.7 [8]) | inhibition (RAW264.7 [9]) | Activity (RAW264.7 [10]) |
| --- | --- | --- | --- | --- | --- | --- | --- | --- | --- | --- | --- |
| COC(=O)[C@]1(C)CCC[C@@]2(C)[C@@H]3CC[C@@H]4C[C@@]3(CC[C@@H]21)C(=O)[C@@]41CCN=N1 | > 25 |  |  |  | 48 |  |  |  |  |  |  |
| C=C1[C@@H]2CC[C@H]3[C@]4(C)CCC[C@@](C)(C(=O)O)[C@H]4CC[C@]3(C2)[C@H]1O | > 25 |  |  |  | 100 |  |  |  |  |  |  |
| COC(=O)[C@]1(C)CCC[C@@]2(C)[C@@H]3CC[C@@H]4C[C@@]3(CC[C@@H]21)C[C@]41COS(=O)O1 (stereo partly drawn) | > 25 |  |  |  | 60 |  |  |  |  |  |  |

Stronger by IC50 (RAW264.7 [9]), values ahead:

| IC50 (RAW264.7 [9]) [µM] | Compound | Activity (RAW264.7 [1]) | Activity (RAW264.7 [2]) | Activity (RAW264.7 [3]) | viability at 24 h, up to 25 µM [4] [%] | Activity (RAW264.7 [5]) | Activity (RAW264.7 [6]) | Activity (RAW264.7 [7]) | Activity (RAW264.7 [8]) | inhibition (RAW264.7 [9]) | Activity (RAW264.7 [10]) |
| --- | --- | --- | --- | --- | --- | --- | --- | --- | --- | --- | --- |
| 7 | C[C@@]12CCC[C@@](C)(C(=O)OCc3ccccc3)[C@H]1CC[C@@]1(CC(=O)O)CCCC[C@H]12 | Active | Active | Active | 95 | Active | Non-toxic | Active | Active | Dose-dependent effect | Active |
| 7 | C[C@@]12CCC[C@@](C)(C(=O)OC[Si](C)(C)C)[C@H]1CC[C@@]1(CC(=O)O)CCCC[C@H]12 | Active | Active | Active | 95 | Active | Non-toxic | Active | Active | Dose-dependent effect | Active |
